Reference: ChEMBL document CHEMBL1134309, “O-Phosphonatomethylcholine, its analogues, alkyl esters, and their biological activity” (J Med Chem, 2001)

Columns and labels:
Lymphoma cell line = assay: Percent decrease of Lymphoma mass of animals treated with the compound; format: functional; set-up: scale not given: the % may be the effect or the level left
In short: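 Male SD rats, 2 months old, ~300 g, 4 per group. 10⁶ SD lymphoma cells given s.c. to the right flank. From day 10, drug in PBS pH 7.2 (3 mL, 1 mg/mL) was injected once daily next to the tumour for 10 days; controls got PBS only. Rats were killed 24 h later and lymphomas weighed. Result is mean mass decrease versus controls.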

MES-SA (Homo sapiens) [1] = assay: In vitro cytotoxic activity against uterine sarcoma (MES-SA) cells assayed by inhibition of [3H]-labeled thymidine incorporation
DU-145 [2] = assay: In vitro cytotoxic activity against prostate carcinoma (DU-145) cells assayed by inhibition of [3H]-labeled thymidine incorporation; format: functional, cell-based; conditions: Homo sapiens
In short: (§1)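 Human tumour lines in 10% FBS medium (HT-29 and MES-SA in McCoy's 5a; NCI-H460 in RPMI 1640; DU-145 in MEM/Earle's), 37 °C, 5% CO2. Trypsin/EDTA-harvested, plated at 1 × 10⁴ cells/well, attached ~4 h. Serial dilutions tested, 8 wells/concentration. [methyl-³H]thymidine, 0.25 μCi/well, added at 24 h, then 48 more h (72 h total). Cells Triton-lysed, filter-harvested, counted. IC50 is the average of 3–5 determinations.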

HT-29 [3] = assay: In vitro cytotoxic activity against colon adenocarcinoma (HT-29) cells assayed by inhibition of [3H]-labeled thymidine incorporation; format: functional, cell-based; conditions: Homo sapiens; in short: as §1
NCI-H460 [4] = assay: In vitro cytotoxic activity against nonsmall cell lung carcinoma (NCI-H460) cells assayed by inhibition of [3H]-labeled thymidine incorporation; format: functional, cell-based; conditions: Homo sapiens; in short: as §1
HT-29 [5] = assay: In vitro cytotoxic activity against colon adenocarcinoma (HT-29) cells assayed by inhibition of [3H]-labeled thymidine incorporation; Not calculable; format: functional, cell-based, Homo sapiens; in short: as §1
MES-SA (Homo sapiens) [6] = assay: In vitro cytotoxic activity against uterine sarcoma (MES-SA) cells assayed by inhibition of [3H]-labeled thymidine incorporation; Not calculable
DU-145 [7] = assay: In vitro cytotoxic activity against prostate carcinoma (DU-145) cells assayed by inhibition of [3H]-labeled thymidine incorporation; Not calculable; format: functional, cell-based, Homo sapiens; in short: as §1
NCI-H460 [8] = assay: In vitro cytotoxic activity against nonsmall cell lung carcinoma (NCI-H460) cells assayed by inhibition of [3H]-labeled thymidine incorporation; Not calculable; format: functional, cell-based, Homo sapiens; in short: as §1

Compound | Activity (Lymphoma cell line) | IC50 (MES-SA (Homo sapiens) [1]) | IC50 (DU-145 [2]) | IC50 (HT-29 [3]) | IC50 (NCI-H460 [4]) | IC50 (HT-29 [5]) | IC50 (MES-SA (Homo sapiens) [6]) | IC50 (DU-145 [7]) | IC50 (NCI-H460 [8])
CCCCCCCCCCCCCCCCOP(=O)([O-])COCC[N+](C)(C)C | 41% | 2110 nM | 17.2 µM | 4760 nM | 15.7 µM |  |  |  | 
CCCCCCCCCCCCCCCOP(=O)([O-])COCC[N+](C)(C)C |  | 9590 nM | 19.9 µM |  | 18 µM | Not calculable |  |  | 
CCCCCCCCCCCCOP(=O)([O-])COCC[N+](C)(C)C |  |  | 133 µM |  | 138 µM | Not calculable | Not calculable |  | 
CCCCCCCCCCCCCCOP(=O)([O-])COCC[N+](C)(C)C | 30% |  |  | 12200 nM | 40.3 µM |  | Not calculable | Not calculable | 
CCCCCCCCCCOP(=O)([O-])COCC[N+](C)(C)C |  |  |  |  |  | Not calculable | Not calculable | Not calculable | Not calculable
Nc1ccn([C@@H]2O[C@H](CO)[C@@H](O)C2(F)F)c(=O)n1 [GEMCITABINE] |  | 9.2 nM | 0.0356 µM | 3 nM | 0.0078 µM |  |  |  | 
CCCCCCCCCCCCCCCCOP(=O)([O-])OCC[N+](C)(C)C [MILTEFOSINE] |  | 5350 nM | 24.9 µM | 6150 nM | 6.62 µM |  |  |  | 
CC(=O)O[C@H]1C(=O)[C@@]2(C)[C@H]([C@H](OC(=O)c3ccccc3)[C@]3(O)C[C@H](OC(=O)[C@H](O)[C@@H](NC(=O)c4ccccc4)c4ccccc4)C(C)=C1C3(C)C)[C@]1(OC(C)=O)CO[C@@H]1C[C@@H]2O [PACLITAXEL] |  | 0.04 nM |  | 0.16 nM | 0.00014 µM |  |  |  | 
CC[C@]1(O)C[C@H]2CN(CCc3c([nH]c4ccccc34)[C@@](C(=O)OC)(c3cc4c(cc3OC)N(C=O)[C@H]3[C@@](O)(C(=O)OC)[C@H](OC(C)=O)[C@]5(CC)C=CCN6CC[C@]43[C@@H]65)C2)C1 [VINCRISTINE] |  | 0.02 nM | 0.00112 µM | 0.01 nM | 0.00013 µM |  |  |  | 
